Experimental data reported in ChEMBL document CHEMBL2439987, “TRPV1 antagonist with high analgesic efficacy: 2-Thio pyridine C-region analogues of 2-(3-fluoro-4-methylsulfonylaminophenyl)propanamides” (Bioorg Med Chem, 2013).
The source made the active and inactive calls. No cut-off for these calls is given here.

Key:
[1] = molecular target: T1, Transient receptor potential cation channel subfamily V member 1 (Homo sapiens, UniProt Q8NER1); experiment: Antagonist activity at human TRPV1 expressed in CHOK1 cells assessed as inhibition of capsaicin-induced activity by FLIPR assay; format: cell-based, CHO-K1
T1 sequence (Q8NER1 whole entry): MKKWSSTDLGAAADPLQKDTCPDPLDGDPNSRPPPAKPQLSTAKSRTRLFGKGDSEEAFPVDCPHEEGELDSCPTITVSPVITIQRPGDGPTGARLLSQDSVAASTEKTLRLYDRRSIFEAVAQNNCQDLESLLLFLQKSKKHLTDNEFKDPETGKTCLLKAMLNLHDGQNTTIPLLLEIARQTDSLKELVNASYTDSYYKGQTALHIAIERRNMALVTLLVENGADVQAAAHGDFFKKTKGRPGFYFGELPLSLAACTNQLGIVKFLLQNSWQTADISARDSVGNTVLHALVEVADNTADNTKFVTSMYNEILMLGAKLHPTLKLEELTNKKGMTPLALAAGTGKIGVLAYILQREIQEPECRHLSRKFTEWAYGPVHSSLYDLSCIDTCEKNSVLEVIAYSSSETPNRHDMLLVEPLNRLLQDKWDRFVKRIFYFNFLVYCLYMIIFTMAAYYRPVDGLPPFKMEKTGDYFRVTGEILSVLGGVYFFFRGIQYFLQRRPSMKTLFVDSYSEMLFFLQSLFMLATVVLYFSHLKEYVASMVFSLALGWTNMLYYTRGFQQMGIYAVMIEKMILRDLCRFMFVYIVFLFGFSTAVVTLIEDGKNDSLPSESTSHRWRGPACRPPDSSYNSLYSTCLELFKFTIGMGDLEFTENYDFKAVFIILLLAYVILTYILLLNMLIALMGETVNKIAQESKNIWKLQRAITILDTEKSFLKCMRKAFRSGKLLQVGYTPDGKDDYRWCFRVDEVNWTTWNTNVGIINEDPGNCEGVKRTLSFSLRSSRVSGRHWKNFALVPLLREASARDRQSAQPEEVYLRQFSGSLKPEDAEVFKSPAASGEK

[2] = molecular target: T1, Transient receptor potential cation channel subfamily V member 1; experiment: Antagonist activity at human TRPV1 expressed in CHOK1 cells assessed as inhibition of pH-induced activity by FLIPR assay; format: cell-based, CHO-K1; conditions: for inhibition: CHO-K1
Mus musculus = experiment: Inhibition of capsaicin-induced hypothermia in NMRI mouse at 0.3 mg/kg, po administered 15 mins prior challenge measured at 30 mins post-challenge; format: functional, organism-based; set-up: dose 0.3 mg/kg
Rattus norvegicus [3] = experiment: Analgesic activity in CCI-induced Sprague-Dawley rat neuropathic pain model assessed as reduction in paw withdrawal at 10 mg/kg, po measured 45 mins post compound administration relative to control; format: functional
Summary of the method: (§1)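 Chronic constriction injury (Bennett model) of neuropathic pain in rats, read out as cold allodynia. Compound given orally and compared with vehicle. Effect expressed as % maximal possible effect (MPE), with n = 10 per group, mean ± SEM, and p < 0.05 versus vehicle. ED50 taken from the dose–response.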

Rattus norvegicus [4] = experiment: Analgesic activity in CCI-induced Sprague-Dawley rat neuropathic pain model assessed as reduction in paw withdrawal measured 45 mins after po administration; format: functional; summary of the method: as §1
[5] = molecular target: T1, Transient receptor potential cation channel subfamily V member 1; experiment: Antagonist activity at human TRPV1 expressed in CHOK1 cells assessed as inhibition of 45 degC heat-induced activity after 5 mins by FLIPR assay; format: cell-based, CHO-K1
[6] = molecular target: T1, Transient receptor potential cation channel subfamily V member 1; experiment: Antagonist activity at human TRPV1 expressed in CHOK1 cells assessed as inhibition of N-arachidonoyl dopamine-induced activity after 5 mins by FLIPR assay

SMILES | Ki ([1]; read-out: Ki) | IC50 [2] | inhibition [2] | other results
CCCCCSc1nc(C(F)(F)F)ccc1CNC(=O)C(C)c1ccc(NS(C)(=O)=O)c(F)c1 (centres undefined) | 2.5 nM | 95.6 nM | – | –
CC(C(=O)NCc1ccc(C(F)(F)F)nc1SCC1CCCCC1)c1ccc(NS(C)(=O)=O)c(F)c1 (centres undefined) | 2.3 nM | 254 nM | – | –
CC1CCN(CCCSc2nc(C(F)(F)F)ccc2CNC(=O)C(C)c2ccc(NS(C)(=O)=O)c(F)c2)CC1 (centres undefined) | 2.9 nM | 217 nM | – | –
CC(C(=O)NCc1ccc(C(F)(F)F)nc1SCCC(=O)O)c1ccc(NS(C)(=O)=O)c(F)c1 (centres undefined) | – | – | inactive | Ki ([1]; cho-k1): Not Active
CC(C(=O)NCc1ccc(C(F)(F)F)nc1SCCC(=O)N1CCCC1)c1ccc(NS(C)(=O)=O)c(F)c1 (centres undefined) | 85 nM | – | inactive | –
CCCCCCSc1nc(C(F)(F)F)ccc1CNC(=O)C(C)c1ccc(NS(C)(=O)=O)c(F)c1 (centres undefined) | 5.6 nM | 719 nM | – | –
CC(C(=O)NCc1ccc(C(F)(F)F)nc1SCCCN1CCOCC1)c1ccc(NS(C)(=O)=O)c(F)c1 (centres undefined) | – | – | inactive | Ki ([1]; cho-k1): Not Active
CC(C(=O)NCc1ccc(C(F)(F)F)nc1SCc1cccs1)c1ccc(NS(C)(=O)=O)c(F)c1 (centres undefined) | 15 nM | – | inactive | –
CC(C(=O)NCc1ccc(C(F)(F)F)nc1SCCCN1CCCC1)c1ccc(NS(C)(=O)=O)c(F)c1 (centres undefined) | 3.3 nM | 312 nM | – | –
CCC1CCC(Sc2nc(C(F)(F)F)ccc2CNC(=O)C(C)c2ccc(NS(C)(=O)=O)c(F)c2)CC1 (centres undefined) | 1 nM | – | inactive | –
CC(C(=O)NCc1ccc(C(F)(F)F)nc1SCCc1ccccc1)c1ccc(NS(C)(=O)=O)c(F)c1 (centres undefined) | 1.9 nM | 111 nM | – | –
CC(C(=O)NCc1ccc(C(F)(F)F)nc1SCc1ccccc1Cl)c1ccc(NS(C)(=O)=O)c(F)c1 (centres undefined) | 4.9 nM | 620 nM | – | –
CC(C(=O)NCc1ccc(C(F)(F)F)nc1SCCCBr)c1ccc(NS(C)(=O)=O)c(F)c1 (centres undefined) | 7 nM | 68 nM | – | –
CC(C)CCSc1nc(C(F)(F)F)ccc1CNC(=O)C(C)c1ccc(NS(C)(=O)=O)c(F)c1 (centres undefined) | 0.7 nM | 82 nM | – | –
CC(C(=O)NCc1ccc(C(F)(F)F)nc1SC1CCCCC1C)c1ccc(NS(C)(=O)=O)c(F)c1 (centres undefined) | 1.9 nM | – | inactive | –
CC(C(=O)NCc1ccc(C(F)(F)F)nc1SCC(F)(F)F)c1ccc(NS(C)(=O)=O)c(F)c1 (centres undefined) | 4.3 nM | – | inactive | –
CC(C(=O)NCc1ccc(C(F)(F)F)nc1SCCCN(C)C)c1ccc(NS(C)(=O)=O)c(F)c1 (centres undefined) | 27.4 nM | 1500 nM | – | –
C[C@H](C(=O)NCc1ccc(C(F)(F)F)nc1SC1CCCCC1)c1ccc(NS(C)(=O)=O)c(F)c1 | 0.4 nM | > 1000 nM | – | inhibition (Mus musculus): Active; %max (Rattus norvegicus [3]): 75%; Activity (Rattus norvegicus [4]): Dose-dependent effect; ED50 (Rattus norvegicus [4]; 0.75 h): 0.19 mg/kg; IC50 [5]: 22.3 nM; Ki [6]: 0.05 nM

SMILES | Ki ([1]; read-out: Ki) | IC50 [2] | inhibition [2] | other results
COC(=O)CCSc1nc(C(F)(F)F)ccc1CNC(=O)C(C)c1ccc(NS(C)(=O)=O)c(F)c1 (centres undefined) | 48.2 nM | 1100 nM | – | –
CC(C(=O)NCc1ccc(C(F)(F)F)nc1SC1CCCCC1)c1ccc(NS(C)(=O)=O)c(F)c1 (centres undefined) | – | – | inactive | –
CC(C(=O)NCc1ccc(C(F)(F)F)nc1SCCCO)c1ccc(NS(C)(=O)=O)c(F)c1 (centres undefined) | – | – | – | Ki ([1]; cho-k1): Not Active
CC(C(=O)NCc1ccc(C(F)(F)F)nc1SC1CCCC1)c1ccc(NS(C)(=O)=O)c(F)c1 (centres undefined) | 1.2 nM | – | inactive | –
CC(C(=O)NCc1ccc(C(F)(F)F)nc1SCCOc1ccccc1)c1ccc(NS(C)(=O)=O)c(F)c1 (centres undefined) | 2.3 nM | 118 nM | – | –
C[C@@H](C(=O)NCc1ccc(C(F)(F)F)nc1SC1CCCCC1)c1ccc(NS(C)(=O)=O)c(F)c1 | 43.5 nM | – | inactive | –
CC(C(=O)NCc1ccc(C(F)(F)F)nc1SCc1ccco1)c1ccc(NS(C)(=O)=O)c(F)c1 (centres undefined) | 14.6 nM | – | inactive | –
C[C@H](C(=O)NCc1ccc(C(C)(C)C)cc1)c1ccc(NS(C)(=O)=O)c(F)c1 | 28 nM | 1280 nM | – | –
CC1CCC(Sc2nc(C(F)(F)F)ccc2CNC(=O)C(C)c2ccc(NS(C)(=O)=O)c(F)c2)CC1 (centres undefined) | 0.5 nM | 180 nM | – | –
CC(C(=O)NCc1ccc(C(F)(F)F)nc1[S+]([O-])C1CCCCC1)c1ccc(NS(C)(=O)=O)c(F)c1 (centres undefined) | – | – | inactive | Ki ([1]; cho-k1): Not Active
COc1ccc(CSc2nc(C(F)(F)F)ccc2CNC(=O)C(C)c2ccc(NS(C)(=O)=O)c(F)c2)cc1 (centres undefined) | 2.3 nM | 279 nM | – | –
CC(C(=O)NCc1ccc(C(F)(F)F)nc1SCCCN1CCCCC1)c1ccc(NS(C)(=O)=O)c(F)c1 (centres undefined) | 3 nM | 250 nM | – | –
Cc1ccc(CSc2nc(C(F)(F)F)ccc2CNC(=O)C(C)c2ccc(NS(C)(=O)=O)c(F)c2)cc1 (centres undefined) | 3.2 nM | 764 nM | – | –
CC(C(=O)NCc1ccc(C(F)(F)F)nc1SCc1cccc(C(F)(F)F)c1)c1ccc(NS(C)(=O)=O)c(F)c1 (centres undefined) | 3.9 nM | 71 nM | – | –
CC(C(=O)NCc1ccc(C(F)(F)F)nc1SC1CCC(C(C)(C)C)CC1)c1ccc(NS(C)(=O)=O)c(F)c1 (centres undefined) | 2.6 nM | 89.6 nM | – | –
CC(C(=O)NCc1ccc(C(F)(F)F)nc1S(=O)(=O)C1CCCCC1)c1ccc(NS(C)(=O)=O)c(F)c1 (centres undefined) | – | – | inactive | Ki ([1]; cho-k1): Not Active
CC(C(=O)NCc1ccc(C(F)(F)F)nc1SCc1ccc(Cl)cc1)c1ccc(NS(C)(=O)=O)c(F)c1 (centres undefined) | 8.7 nM | 674 nM | – | –
